Consider one molecule from ChEMBL document CHEMBL4431326, “Tumor Targeting with Novel 6-Substituted Pyrrolo [2,3-d] Pyrimidine Antifolates with Heteroatom Bridge Substitutions via Cellular Uptake by Folate Receptor α and the Proton-Coupled Folate Transporter and Inhibition of de Novo Purine Nucleotide Biosynthesis” (J Med Chem, 2016).

Data set [1] relates to IGROV-1. In words: Antiproliferative activity against human IGROV1 cells expressing human FR-alpha/PCFT assessed as reduction in cell viability measured after 96 hrs by Cell-Titer Blue fluorescence analysis. The data set is classed as functional, cell-based. Particulars: IGROV-1, 96 h.
The test system of data set [2] is IGROV-1. Description: Antiproliferative activity against human IGROV1 cells expressing human FR-alpha/PCFT assessed as reduction in cell viability measured after 96 hrs in presence of folic acid by Cell-Titer Blue fluorescence analysis. The data set is classed as functional, cell-based. Particulars: IGROV-1, 96 h.
Data set [3] has as its system IGROV-1. In words: Antitumor activity against human IGROV1 cells xenografted into folate-deficient diet fed SCID mouse assessed as tumor growth at 28 mg/kg, iv administered […] post 2 days of tumor implantation measured on day 20 relative to control. The format is functional. An outline of the steps: (§1)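 Female NCR SCID mice (11 weeks old, ~20 g) are fed a folate-deficient diet from 14 days before implant. IGROV1 fragments (30–60 mg) are trocar-implanted subcutaneously in both flanks, and mice are randomised at 5/group. Tail-vein dosing starts on day 2: 28 mg/kg/inj Q3dx5, or 96 or 150 mg/kg/inj Q3dx4. Vehicle is 5% ethanol, 1% Tween-80, 0.5% NaHCO3 in water at pH 6.5. Caliper tumor mass is (a×b²)/2, T/C is taken when controls reach 700–1200 mg, and weights are recorded daily.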
Background: In xenograft studies the graft and the host belong to different species.

For data set [4], the system named is IGROV-1. In words: Antitumor activity against human IGROV1 cells xenografted into folate-deficient diet fed SCID mouse assessed as tumor cell kill at 28 mg/kg, iv administered […] post 2 days of tumor implantation measured on day 20. The data set is classed as functional. An outline of the steps:
as §1

The subject of data set [5] is IGROV-1. Description: Antitumor activity against human IGROV1 cells xenografted into folate-deficient diet fed SCID mouse assessed as tumor growth at 96 mg/kg, iv administered […] post 2 days of tumor implantation measured on day 20 relative to control. The format is functional. A digest of the protocol: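 Female NCR SCID mice, 11 weeks, ~20 g, on folate-deficient or standard diet from 14 days pre-implant; bilateral s.c. IGROV1 fragments (30–60 mg); 5 mice/group; tail-vein dosing from day 2 (Q3d schedules) in 5% ethanol, 1% Tween-80, 0.5% NaHCO3, water, pH 6.5; caliper mass (a×b²)/2; T/C and T−C delay.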

The subject of data set [6] is IGROV-1. Description: Antitumor activity against human IGROV1 cells xenografted into folate-deficient diet fed SCID mouse assessed as tumor growth delay at 96 mg/kg, iv administered […] post 2 days of tumor implantation. The format is functional.
Data set [7] concerns IGROV-1. Description: Antitumor activity against human IGROV1 cells xenografted into folate-deficient diet fed SCID mouse assessed as tumor cell kill at 96 mg/kg, iv administered […] post 2 days of tumor implantation measured on day 20. The data set is classed as functional.
Data set [8] can be described thus: Toxicity in folate-deficient diet fed SCID mouse xenografted with human IGROV1 cells assessed as body weight loss at 28 mg/kg, iv administered […] post 2 days of tumor implantation measured during compound treatment. The format is organism-based. The conditions noted are these: in vivo, 48 h. A digest of the protocol:
as §1

The nature of data set [9]: Toxicity in folate-deficient diet fed SCID mouse xenografted with human IGROV1 cells assessed as body weight loss at 28 mg/kg, iv administered […] post 2 days of tumor implantation measured after 48 hrs of last dosage. The data set is classed as organism-based. The conditions noted are these: in vivo. A digest of the protocol: as §1
Data set [10] in a line: Toxicity in folate-deficient diet fed SCID mouse xenografted with human IGROV1 cells assessed as body weight loss at 96 and 150 mg/kg, iv administered […] post 2 days of tumor implantation measured after 48 hrs of last dosage. The data set is classed as organism-based. The conditions noted are these: in vivo. An outline of the steps:
as §1

The nature of data set [11]: Toxicity in standard diet fed SCID mouse xenografted with human IGROV1 cells assessed as body weight loss at 28 mg/kg, iv administered […] post 2 days of tumor implantation measured during compound treatment. Particulars: in vivo, 48 h. The data set is classed as organism-based. A digest of the protocol:
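Standard-diet female NCR SCID mice bearing bilateral s.c. IGROV1 fragments; i.v. tail-vein dosing from day 2 post-implant, Q3dx5, vehicle 5% ethanol/1% Tween-80/0.5% NaHCO3 in water, pH 6.5; mice weighed and assessed daily during and after treatment; weight loss recorded as nadir.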

With `Nc1nc2[nH]c(CCCc3ccc(C(=O)N[C@@H](CCC(=O)O)C(=O)O)s3)cc2c(=O)[nH]1`, the IC50 – broadly, the point on the concentration scale where inhibition reaches its midpoint – in the data set on IGROV-1 [1] came out at 0.95 nM; in the data set on IGROV-1 [2], 213 nM. Moreover, the figures for the T/C in the data set on IGROV-1 [3] and in the data set with IGROV-1 [5] were 35% and 29%, respectively. Moreover, the LCK with IGROV-1 [4] and in the data set on IGROV-1 [7] was 1.4 throughout. Further, the Time in the data set with IGROV-1 [6] is 9 days. In addition, the Activity in data set [8] is recorded as 15%; in [9] it was “Non-Toxic”; in data set [10], “Non-Toxic”; in data set [11], “Non-Toxic”.
